Compound activity from PubChem BioAssay.
HIF activator: HIF pathway transcriptional activators, primary screen, cell-based, U2OS HRE-luciferase, luminescence; activation, % at 7.5 µM (by protocol); U2OS HRE-luciferase reporter; normalized: DMSO 0%, desferrioxamine 100%; hit rate 0.32% among 300,000;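 active = mean activation of at least 10% of the iron chelator positive control signal, with at least half of replicates also reaching 10%; inconclusive = mean and replicate majority disagree about reaching 10%; inactive = mean and most replicates under 10%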
Beta apoptosis: inhibitors of cytokine-induced beta cell apoptosis, primary screen, luminescence. hit rate 0.8% among 300,000. AID 435005, 2010. INS-1E cytokine-induced death, ATP luminescence, 48 h; percent of positive-control rescue, neutral wells zero. protection from apoptosis, % (concentration not given with the values);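 active = Every replicate reaches about 75%, or at least half do and their mean reaches it too, limit read from the data; inconclusive = At least half of replicates reach the limit but their mean does not; inactive = Under half of replicates reach the limit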;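 note: 0% = cytokine-treated negative control wells and 100% = positive control rescue; higher means more ATP so stronger rescue from cytokine killing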
CSC inhib: cancer stem cell viability inhibitors, primary screen, luminescence. cancer stem cell-like cells viability. hit rate 1.1% among 300,000. inhibition, % at 7.5 µM; in the data active = inhibition above about 75%; inconclusive = no clear call, values can overlap the other calls; tested in HMLE shEcad cells
PfHsp90 set2: growth inhibition of PfHsp90-expressing yeast, primary screen, antimalarial PfHsp90 inhibitor project, S. cerevisiae, BacTiter-Glo luminescence, single point, set 2; inhibition, % at 9.4 µM; BacTiter-Glo ATP, 48 h; yeast lacking PDR1 and PDR3 efflux regulators; AID 504621, 2011; hit rate 0.32% among 310,000;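 active = every replicate shows inhibition above about 80%, whatever the replicate mean, limit read from the data; inconclusive = mean inhibition reaches the set limit but some replicate falls short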;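 note: 0% = DMSO neutral controls and 100% = 20 µM radicicol positive controls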
T cruzi repl: inhibitors of intracellular T. cruzi growth, primary screen, luminescence, NIH3T3 host cells; hit rate 1.4% among 300,000; inhibition, % (concentration not given with the values); T. cruzi beta-gal in NIH3T3, 90 h;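 active = mean inhibition across valid replicates above about 55%, limit read from the data; inconclusive = mean below that limit but half or more replicates reach it; inactive = mean below it, under half of replicates reach it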;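 note: signal also drops with host cell toxicity which is not excluded here; 0% = plate median of DMSO wells and 100% = zero luminescence signal; higher percent means less beta-gal luminescence so fewer parasites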
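Test system: β-gal T. cruzi (Tulahuen C4) inside NIH/3T3 cells / Quantity: 5,000 cells/well / Measured by: luminescence from GalScreen with 0.05% NP40, read after 60 min / Medium: DMEM plus 2% FBS / Measure: parasite load inhibition, % / Reagent: Tulahuen C4 trypomastigotes, 5000/well / Schedule: co-culture of at least 90 h after 3 h attachment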
SKKanGAS inh: S. pyogenes SKKanGAS growth inhibitors in kanamycin, primary screen, streptokinase expression inhibitor project, SKKanGAS strain, BacTiter-Glo luminescence | AID 1662, 2009 | 6 h | inhibition, % at 7.5 µM | hit rate 1.3% among 300,000;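 active = mean replicate score, as percent of positive control median, at least 50; inconclusive = mean below 50 but one replicate at or above 50; inactive = mean and every replicate below 50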;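 note: strain carries kanamycin resistance gene driven by streptokinase promoter and grows in 40 µg/ml kanamycin; loss of luminescence reflects streptokinase promoter inhibition or plain growth inhibition; 0% = median of DMSO wells and 100% = positive control at its reference dose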
* marks the source's active call; other numbers are inactive results; ? = inconclusive; / = not tested or not shown. A selection: hits, their analogues and other compounds. The true share with any hit is near 3.6%.

SMILES	HIF activator	Beta apoptosis	CSC inhib	PfHsp90 set2	T cruzi repl	SKKanGAS inh
Cc1ccc(S(=O)(=O)Oc2ccccc2/C=C2\SC(=O)NC2=O)cc1	0.1	6.2	14.5	4.2	-19.6	8.0
O=C(Nc1ccc(Cl)cc1Cl)c1cccc(N2C(=O)C=CC2=O)c1	0.3	-0.7	70.4	107.4*	?	5.4
Cc1nn(-c2ccccc2)c(C)c1/C=N/NC(=O)c1cc(O)cc(O)c1	-0.3	1.0	-3.2	17.0	-12.8	0.5
C#CCOCCOCCOCCNc1nc(N2CCN(C(=O)CCCCCCCCCCNC(=O)Cn3cc(C[C@@H](C)O)nn3)CC2)nc(N2CCN(C(=O)CCCCCCCCCCNC(=O)[C@@H]([C@H](C)CC)n3cc(CCCCCN)nn3)CC2)n1	/	84.3*	124.0*	5.0	/	/
COc1ccc(C2CC(=O)N(CCCN(C)CCc3ccc(OC)c(OC)c3)C2)cc1 (stereo not drawn)	-0.1	-11.6	-21.0	-1.2	64.1*	-6.5
CC(C)(C)CC(=O)Nc1ccc(S(=O)(=O)NC2=NCCCCC2)cc1	/	-2.2	3.7	/	/	/
CCCCCOc1ccc(OC(=O)c2ccncc2)cc1	3.4	10.9	93.2*	/	30.9	-1.7
COc1ccc2c(c1)[nH]c1c(=O)n(/N=C/c3ccc(OC)c(CN4CCCC4)c3)cnc12	1.0	7.4	-21.7	-3.7	35.8	9.0
O=C(CN1C(=O)NC2(CCCCC2)C1=O)Nc1cccc(S(=O)(=O)N2CCCC2)c1	/	0.2	/	-2.4	/	/
CNS(=O)(=O)c1ccc(NC(=O)c2cnn3c(C(F)F)cc(-c4ccccc4)nc23)cc1	-1.7	21.5	-6.0	-0.5	1.8	53.4*
Nc1c(Cl)ncnc1NCc1ccccc1	-2.0	3.9	-10.1	1.3	-11.2	1.0
COc1ccc(C(=O)N=C2SC3CS(=O)(=O)CC3N2Cc2ccc(F)cc2)cc1 (stereo not drawn)	-0.3	0.3	-17.6	11.8	23.2	5.3
COc1ccc(/C=C/c2nc(N)nc(-c3ccccc3O)n2)cc1OC	0.5	16.6	42.2	6.8	66.9*	44.3
CCOC(=O)c1c(NC(=O)COc2ccccc2OCC)sc2c1CC(C)(C)NC2(C)C	0.4	10.8	2.0	-9.2	44.1	22.2
Cc1c(C)n(Cc2ccccc2)c2ccc(C(=O)OCCN(C)C)cc12	0.9	-1.9	84.9*	0.6	35.4	-2.2
COc1cc(C2C3=C(CC(C)(C)CC3=O)OC3=C2C(=O)CC(C)(C)C3)cc([N+](=O)[O-])c1O	-0.6	/	-7.2	-71.0	4.0	-0.9
CC(NC(=O)C12CC3CC(CC(O)(C3)C1)C2)c1ccc(Cl)cc1Cl (stereo not drawn)	16.0*	-3.8	-5.9	5.9	10.8	0.8
CC1CCC(C(C)C)C(OC(=O)C[n+]2cc(-c3ccc(Cl)cc3)n3c2CCCCC3)C1 (stereo not drawn)	-0.1	106.3*	-4.2	-0.4	56.0*	22.2
CN(C)C(=O)c1ccc(-n2cccn2)nc1	0.1	-0.6	-18.6	-4.2	-4.5	-2.2
Cc1ccc(NC2=NCC(Cc3ccc(Br)cc3)S2)cc1 (stereo not drawn)	0.0	34.1	88.9*	3.9	47.4	85.3*
S=C(N/N=C/c1ccccc1Cl)Nc1ccccc1	2.7	7.7	-9.8	-4.4	17.3	5.2
COc1cc2nc(N(CCCN(C)C)C(=O)c3ccc(S(=O)(=O)N4CCc5ccccc5C4)cc3)sc2cc1OC	0.8	/	-4.9	/	56.7*	-5.6
O=C1C(=NO)CCc2ccccc21	/	/	/	-11.4	/	/
O=C(COC(=O)CC1CC2CCC1C2)NCc1ccc(F)cc1 (stereo not drawn)	/	-0.5	/	/	/	/
CCOC(=O)c1c(C)[nH]c(C(=O)OCC(=O)Nc2cc(Cl)ccc2OC)c1C	0.1	4.2	-6.4	23.3	15.8	4.2
SMILES	HIF activator	Beta apoptosis	CSC inhib	PfHsp90 set2	T cruzi repl	SKKanGAS inh
Cn1c(N)c(N2CCCCC2)c(=O)n(CC(=O)Nc2cccc(C#N)c2)c1=O	/	0.8	6.5	/	/	/
Cc1nc2cc(NC(=O)Nc3ccc(Br)cc3)ccc2o1	2.6	0.2	1.3	-13.6	12.8	-5.5
CC(C)(C)C(=O)NC(Nc1cccc2cccnc12)C(Cl)(Cl)Cl (stereo not drawn)	0.2	77.6*	/	-2.0	7.6	6.3
Oc1c(Br)cc(Br)c(/C=N/n2c(-c3ccccc3)n[nH]c2=S)c1Br	0.5	-7.2	11.5	118.8*	-2.9	29.7
COc1ccc(C2=NOC(C(=O)Nc3cccnc3Cl)C2)cc1 (stereo not drawn)	-0.1	-7.4	-2.1	-33.0	-16.7	-4.5
CCCC(=O)Nc1ccc(-c2nc3ncccc3o2)cc1	2.7	-4.5	-3.0	-3.5	2.9	-0.5
O=C(Nc1ccccc1)Nc1ccccc1	/	/	/	19.8	/	/
OC(COc1ccc2cc(Br)ccc2c1)CN1CCCC1 (stereo not drawn)	1.0	3.6	/	12.0	70.5*	-3.6
Cc1sc(N/N=C/C=C/c2ccccc2)nc1-c1ccccc1	2.2	0.4	12.2	-1.7	55.4*	5.7
CN1OC[C@@H]2CN(Cc3cc(Cl)cc(Cl)c3)[C@H](c3cccc(-c4ccccc4)c3)C[C@@H]21	/	/	/	-12.9	/	/
Cc1ccc2c(C(=O)CN3CCC(C(N)=O)CC3)c(C)[nH]c2c1	0.3	-0.6	3.2	-21.9	-13.2	-3.8
CC1CCCC(NC(=O)Cn2c(Cl)nc3c2c(=O)n(C)c(=O)n3C)C1C (stereo not drawn)	/	2.9	/	1.9	/	/
COc1ccc(-c2cc3c(=O)n(CC(=O)Nc4ccc(Cl)cc4)nc(C)n3n2)cc1	1.1	6.2	-6.6	-13.8	-7.7	-1.0
Fc1ccccc1CSc1ncnc2sc3c(c12)CCCC3	-0.1	1.1	17.8	-8.4	17.7	-37.9
Cc1ccc(-c2csc(NC(=O)c3c(C)noc3C)n2)s1	/	123.9*	1.0	-6.9	/	/
O=C(Nc1cccc(Cl)c1)Nc1nnc(-c2ccncc2)s1	0.9	99.6*	65.2	13.5	6.3	9.3
Cc1ccc(C(C)(O)CS(=O)(=O)Cc2ccccc2Cl)cc1 (stereo not drawn)	-9.9	-6.7	-2.0	-4.8	-6.0	1.2
Cc1cc(Br)c(OCc2ccc(C(=O)N/N=C/c3ccc[nH]3)cc2)c(Br)c1	/	116.8*	97.9*	-41.5	/	/
CCCSc1nsc(NC(=O)CCC)n1	1.5	4.3	14.7	-5.8	56.4*	21.1
CN1CCN(C(c2ccc(C(F)(F)F)cc2)c2cc(Cl)c3cccnc3c2O)CC1 (stereo not drawn)	2.8	100.4*	109.7*	/	59.0*	103.7*
